From paper PMC4565189 (Biochemistry, 2013)
No end group written: not given here.

Legend:
[1] = tested on: PLCβ1-α-synuclein association; assay: In vitro FRET: CPM-PLCβ1 / Dabcyl-α-synuclein association; type: binding; conditions: 200 µM and 500 µM peptide
[2] = tested on: α-synuclein self-association in PC12 cells; assay: GFP-α-synuclein/mCherry-α-synuclein FRET in PC12 cells; type: cell-based, human; conditions: 50 µM peptide microinjected, viewed within 2 h
In short: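 PC12 cells (DMEM, 10% horse serum, 5% FBS, 37 °C, 5% CO₂) are electroporated with eGFP- and mCherry-α-synuclein and plated on glass-bottom dishes 24 h later. Medium is switched to phenol-free L-15. Peptide (50 µM in pipette; 100 mM KCl, 5 mM K₂HPO₄, pH 7.4, 5 µM DAPI marker) is injected into cytoplasm for 0.4 s (30/15 hPa). Viable cells are selected, then confocal FRET is imaged within 2 h.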

[3] = tested on: purified α-synuclein; assay: CoCl2-induced aggregation of purified α-synuclein, SDS gel; type: biochemical
[4] = tested on: α-synuclein self-association in SK-N-SH cells; type: cell-based, human
[5] = tested on: PLCβ1; assay: Western blot of PLCβ1 level in SK-N-SH cells under oxidative stress; type: cell-based, human
[6] = tested on: α-synuclein; type: cell-based, human
[7] = tested on: PLCβ1; type: biochemical
[8] = tested on: PLCβ1; conditions: in cells; ref [16]; cited from earlier work
[9] = tested on: PLCβ; conditions: inhibition can be overcome by G proteins; ref [15]; cited from earlier work
[10] = tested on: PLCβ1-C3PO interaction; conditions: in vitro FRET; ref Sahu, Guo, and Scarlata, unpublished results; cited from earlier work
[11] = tested on: neuronal cells; conditions: overexpression of α-synuclein; ref [34]; cited from earlier work
[12] = tested on: PLCβ; conditions: among α-synuclein binding partners; ref [15]; cited from earlier work

In the case of CKKVVLPTLASLR [peptide], the PLCβ1-α-synuclein association [1] was “inhibits PLCβ1-α-synuclein association” and the “GFP-α-synuclein/mCherry-α-synuclein FRET, peptide” value [2] was “the same within error”.
In the case of `[Cl-].[Cl-].[Co+2]` [CoCl2], the “α-Synuclein aggregation induced by CoCl2” value [3] was “produces visible α-synuclein aggregation”, the “GFP-α-synuclein/mCherry-α-synuclein FRET, oxidative stress” value [4] was “significant increase in FRET” and the “Cellular level of PLCβ1” value [5] was “significantly reduces the cellular level of PLCβ1”. For the same molecule, the “Amount of α-synuclein” value [6] was “little effect on the amount of α-synuclein”, the “α-Synuclein tetramers vs monomers” value [6] was “increase in α-synuclein tetramers at the expense of monomers” and the “Amount of native PLCβ1” value [7] was “reduces the amount of native PLCβ1”.
In the case of α-synuclein, the “Decrease of PLCβ1 level due to oxidation, effect of α-synuclein” value ([5]; oxidative stress, α-synuclein present) is listed as “more pronounced in the presence of α-synuclein”, the “Intracellular level of PLCβ1” value [8] is listed as “raises the intracellular level of the enzyme” and the “PLCβ1 degradation by calpain” value [8] is listed as “prevents PLCβ1 degradation by calpain”. The PLCβ activity [9] was “inhibits PLCβ activity”, the “Interaction of Alexa488-PLCβ1 with Alexa546-C3PO” value [10] was “prevents Alexa488-PLCβ1 from interacting with Alexa546-C3PO” and the “Inclusions and neuronal death on overexpression” value [11] was “cause inclusions and neuronal death”. For the same molecule, the “Affinity of PLCβ for α-synuclein” value [12] was “one of the strongest affinities”.
